High-throughput results from PubChem BioAssay.
VIM-2 inh: VIM-2 metallo-beta-lactamase inhibitors, primary screen, biochemical, epi-absorbance readout, Pseudomonas aeruginosa enzyme; purified VIM-2, nitrocefin hydrolysis, epi-absorbance fluorescence; inhibition, % at 5.6 µM; 290,000 tested, 0.89% active; AID 1527, 2009;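 active means inhibition above the mean of all tested compounds plus 3 SD, cutoff set per screening run, cut at about 7.5% in these data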;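 further: red hydrolysis product quenches plate fluorescence so inhibitors raise well fluorescence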
Fh CTSL1 inh: Fasciola hepatica cathepsin L1 inhibitors, primary screen, counter-screen for PFM18AAP inhibitor project, biochemical, QFRET, fluorogenic peptide substrate; recombinant F. hepatica cathepsin L1, Z-Leu-Arg-MCA fluorescence; 300,000 tested, 0.49% active; inhibition, % at 5.96 µM; AID 1906, 2009;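 active means inhibition above the mean of all tested compounds plus 3 SD, set per screening campaign, cut at about 17% in these data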
M18AAP inhibitor: PfM18AAP inhibitors, malaria aminopeptidase, primary screen, biochemical, QFRET, recombinant enzyme; H-Glu-NHMec fluorogenic cleavage; 290,000 tested, 1.2% active; inhibition, % at 7.35 µM; AID 1822, 2009; M18 aspartyl aminopeptidase (Plasmodium falciparum 3D7);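 active means inhibition above the campaign mean inhibition over all tested compounds plus 3 SD, cut at about 28% in these data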
IMP-1 inhibitor: IMP-1 metallo-beta-lactamase inhibitors, primary screen, biochemical, epi-absorbance readout, Pseudomonas aeruginosa enzyme. metallo-beta-lactamase IMP-1 (Pseudomonas aeruginosa). purified IMP-1, nitrocefin hydrolysis, epi-absorbance fluorescence. inhibition, % at 5.6 µM. 290,000 tested, 0.45% active. AID 1556, 2009;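 active means inhibition above the mean plus 3 SD of all compounds in the same screening run, cut at about 4.5% in these data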
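System: Purified recombinant IMP-1 metallo-beta-lactamase enzyme | Measured by: Fluorescence quenching readout, ex 480/em 530 nm | Replication: Singlicate | Incubation: 15 min preincubation plus 25 min reaction at 25 °C | Evaluation: Percent inhibition from optical density relative to buffer-blank wells | Benchmarks: DMSO with and without IMP-1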
Hits are given with their value; . = inactive; / = not tested or not shown. Compounds with a hit are over-represented: about 2.7% of the library has one in this group of screens.

SMILES	VIM-2 inh	Fh CTSL1 inh	M18AAP inhibitor	IMP-1 inhibitor
NNc1ccc(Cl)nn1	.	.	29	.
O=C(CCl)NN1C(=O)NC(c2ccccc2)(c2ccccc2)C1=O	.	80	.	.
Cc1ccc(Nc2c(-c3ccccn3)nc3cc(C)ccn23)cc1	8.3	.	.	.
Cc1cccc(OCc2nnc(SCC(=O)Nc3ncc(C)s3)o2)c1	.	.	31	.
S=C(N/N=C/c1ccc(Cl)cc1)N1CCOCC1	.	19.5	29.9	.
Cc1cccc(CS(=O)(=O)Cc2ccc(C(=O)NCc3cccs3)o2)c1	.	.	.	.
COc1cc(C(=O)OCC(=O)Nc2nnc(-c3ccccc3)o2)cc(OC)c1OC	/	.	/	/
O=[N+]([O-])c1cccc(/C=N/n2cnnc2)c1O	.	.	.	.
CCN1CCCC1Cn1cnc2c([nH]c3cccc(Cl)c32)c1=O (stereo not given)	8.2	.	.	.
CN1CCCN=C1/C=C/c1cccs1	.	.	.	.
CCCOc1ccc(N2C(=O)C/C(=C\c3ccccc3)C2=O)cc1	.	.	.	.
O=C(NC(=S)NNC(=O)c1ccccc1O)c1ccc([N+](=O)[O-])cc1	.	.	30	.
COc1ccccc1N1C(=O)CC(Sc2n[nH]c(-c3cccc(C)c3)n2)C1=O (stereo not given)	.	.	.	.
O=C(COc1ncnc2ccccc12)N1CCN(S(=O)(=O)c2ccc(Cl)cc2)CC1	.	.	.	.
Cc1[nH]c2ccccc2c1C(=O)CSC(=S)N(C)C	.	.	.	.
CC(C)(C)OC(=O)N[C@@H](Cc1ccccc1)c1nnc(SCC(=O)O)o1	.	29	.	.
COc1ccc(S(=O)(=O)c2c(N)n(Cc3ccco3)c3nc4ccccc4nc23)cc1	.	.	.	5.6
CC1(C)C2CCC1(CS(=O)(=O)N1CCC(C(=O)O)CC1)C(=O)C2 (stereo not given)	.	.	.	.
COCc1[nH]nc2c1C(c1ccc(OC)c(OC)c1)C(C#N)=C(N)O2 (stereo not given)	.	.	.	.
Cc1ccc(C2C(C#N)=C(N)Oc3cc(C)oc(=O)c32)o1 (stereo not given)	.	.	.	.
CCc1onc(C)c1C(=O)Nc1ccc2c(c1)OCO2	.	19	.	.
CCOC(=O)c1nc(Nc2cc(Cl)ccc2OC)c2ccccc2n1	.	.	.	.
O=C1c2cccc3c(N4CCCCC4)ccc(c23)C(=O)N1c1ccccn1	.	.	.	5.8
NC(CCCCCP(=O)(c1ccccc1)c1ccccc1)C(=O)O (stereo not given)	.	.	.	28
CCSc1nnc([C@H](Cc2ccccc2)NC(=O)OC(C)(C)C)o1	.	.	.	.
SMILES	VIM-2 inh	Fh CTSL1 inh	M18AAP inhibitor	IMP-1 inhibitor
Cc1ccc(-n2c(=S)[nH]c3[nH]ncc3c2=O)cc1	.	.	.	.
S=c1[nH]nc(-c2cc(-c3ccco3)[nH]n2)n1-c1cccc2ccccc12	.	.	.	.
O=C(c1cnn(C(=O)c2ccccc2)c1)c1ccccc1O	.	.	31	.
O=c1[nH]cnc(O)c1C(c1cccc([N+](=O)[O-])c1)c1c(O)nc[nH]c1=O	.	.	.	.
COc1ccc(CCN/C=C2/CC(=O)NC2=O)cc1OC	.	25	.	.
Clc1ccc(-c2nc3cnccn3c2Nc2ccc3c(c2)OCO3)cc1	.	.	31	.
Cc1cc2cc(CNC(=O)c3ccc(S(=O)(=O)N4CCCCC4)cc3)ccc2[nH]1	.	.	.	.
Cn1c(=O)c2c(SCC(=O)N3CCOCC3)nc(-c3ccccc3F)nc2n(C)c1=O	7.9	.	.	.
CN(C)/C=C1\SC(=S)N(N2C(=O)C3C4C=CC(C4)C3C2=O)C1=O (stereo not given)	11.6	.	.	.
Cn1c(-c2ccco2)n[nH]c1=S	.	.	.	.
COc1ccc(Oc2cc(C(F)(F)F)nc(N(C)C)n2)cc1	.	.	.	.
COCCNC(=O)/C(C#N)=C/C=C/c1ccccc1[N+](=O)[O-]	.	.	.	.
Cc1ccc(NC(=O)CS(=O)CC(=O)Nc2ccccc2-c2ccc(C)o2)cc1 (stereo not given)	9.1	.	.	.
CC(C)NC(=O)Cn1nc(C(F)(F)F)c2c1CCC2	.	.	.	.
CCOc1ccc(CCNC(=O)CN(C)S(=O)(=O)c2cccs2)cc1OCC	/	.	/	/
CCC(c1nnnn1C(C)(C)C)N(Cc1cccs1)Cc1cc2cc(C)c(C)cc2n2nnnc12 (stereo not given)	.	19	.	.
NS(=O)(=O)c1ccc(N/N=C/c2ccc(O)c(O)c2O)c([N+](=O)[O-])c1	.	/	50.0	.
CCOC(=O)CSc1nnc(-c2cc(OC)c(OC)c(OC)c2)o1	.	.	.	.
CCCCOC(=O)CSc1nnc(-c2ccc(Cl)cc2Cl)o1	.	.	.	.
C=CCn1cccc(C(=O)Nc2ccc(C)c(C)c2)c1=O	.	.	.	.
CC(=O)Oc1c(-c2ccc(Br)o2)oc2ccccc2c1=O	.	.	.	.
COCCC(=O)N1CCC(Oc2ccc(C(=O)N3C[C@@H]4CCC[C@H]3C4)cc2)CC1	.	.	.	5.1
COc1cc(C2C(C#N)=C(N)Oc3n[nH]c(-c4cccs4)c32)cc(OC)c1O (stereo not given)	.	.	28.3	.
Cc1ccc(S(=O)(=O)N2CCCOC2CNC(=O)C(=O)NC2CCCCC2)cc1 (stereo not given)	.	.	.	.
Cc1ccccc1CSc1nnc(-c2cnccn2)n1C	.	.	.	.
SMILES	VIM-2 inh	Fh CTSL1 inh	M18AAP inhibitor	IMP-1 inhibitor
COCCNc1ccc(-c2nn(C)c(=O)c3ccccc23)cc1[N+](=O)[O-]	.	.	.	.
S=c1[nH]nc(-c2ccco2)n1/N=C/c1ccc(Cl)cc1	.	.	31	.
COc1cccc2c1nc(C)c1cc(C)oc12	.	.	.	.
CCc1c(C)nc(SCC(=O)NNC(=O)Cc2ccc(OC)cc2)[nH]c1=O	.	17.6	29.0	.
CC(=O)Nc1c2c(nn1-c1ccc(Cl)cc1)CSC2	.	.	.	.
CCOC(=O)C(C(=O)NCC1CCCO1)C1CCCCC1 (stereo not given)	.	17	.	.
C#CCOCCOCCOCCNc1nc(N2CCN(C(=O)[C@H](CCC(=O)O)n3cc(C(N)Cc4ccc(O)cc4)nn3)CC2)nc(N2CCN(C(=O)[C@H](CCC(=O)O)n3cc(C(N)CC(C)C)nn3)CC2)n1 (stereo not given in full)	.	.	.	.
CCN1CCCC1CNC(=O)c1cc([N+](=O)[O-])c(N(C)C)cc1OC (stereo not given)	.	.	.	.
COC(=O)Cc1[nH]n(-c2nc3ccccc3s2)c(=O)c1C(C)=O	.	.	.	.
CCCCCC(=O)NNC(=S)NC(=O)c1ccc([N+](=O)[O-])cc1	.	.	31	.
